ChEMBL document CHEMBL3611983, “Highly Potent and Selective MT2 Melatonin Receptor Full Agonists from Conformational Analysis of 1-Benzyl-2-acylaminomethyl-tetrahydroquinolines” (J Med Chem, 2015)

How the values were obtained:
[1] = target: T1, Melatonin receptor type 1A (Homo sapiens, UniProt P48039); assay: Displacement of 2-[125I]-Iodomelatonin from human MT1 receptor transfected in CHO cell membranes after 120 mins
Outline: (§1)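 Membranes from CHO cells stably expressing the receptor were pelleted and homogenized in Tris 5 mM/EDTA 2 mM, then held at -80 °C. Assay buffer was 50 mM Tris-HCl pH 7.4 with 5 mM MgCl2. Radioligand was 20 pM, with nonspecific binding defined by 1 μM melatonin.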

[2] = Displacement of 2-[125I]-Iodomelatonin from human MT2 receptor transfected in CHO cell membranes after 120 mins; outline: as §1
CHO = assay: (§2) Intrinsic activity at human MT2 receptor transfected in CHO cell membranes after 1 hr by [35S]GTPgammaS binding assay
Outline: (§3)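 Transfected CHO membranes at 20 μg/mL were incubated in 20 mM HEPES pH 7.4 with 100 mM NaCl, 3 μM GDP, 3 mM MgCl2 and 20 μg/mL saponin. 0.2 nM [35S]GTPγS was added and incubation ran 1 h at room temperature. Nonspecific binding was defined by 10 μM GTPγS, with 1 μM melatonin as reference. Filtration was on GF/B. Curves used 7 concentrations in duplicate, giving EC50 and Emax.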

[3] = as §2; outline: as §3
[4] = target: T1, Melatonin receptor type 1A; assay: Intrinsic activity at human MT1 receptor transfected in CHO cell membranes after 1 hr by [35S]GTPgammaS binding assay; format: functional; outline: as §3
Homo sapiens = species on record: Homo sapiens; assay: Selectivity ratio of Ki for human MT1 receptor to Ki for human MT2 receptor

T1 sequence (P48039 whole entry): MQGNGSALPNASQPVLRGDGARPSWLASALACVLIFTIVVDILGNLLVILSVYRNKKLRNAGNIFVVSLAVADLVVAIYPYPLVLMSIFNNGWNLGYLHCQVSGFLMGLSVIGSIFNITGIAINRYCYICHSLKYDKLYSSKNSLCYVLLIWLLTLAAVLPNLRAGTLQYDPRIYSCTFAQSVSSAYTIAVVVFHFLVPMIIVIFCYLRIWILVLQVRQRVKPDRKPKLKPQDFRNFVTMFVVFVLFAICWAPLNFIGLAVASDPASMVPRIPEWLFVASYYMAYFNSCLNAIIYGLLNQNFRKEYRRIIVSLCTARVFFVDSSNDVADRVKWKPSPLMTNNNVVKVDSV

Row | Compound | Ki [1] [nM] | EC50 [3] [nM] | EC50 [4] [nM] | Emax [4] [%] | Ratio Ki (Homo sapiens) | Ki [2] [nM] | Emax (CHO) [%]
1 | CCC(=O)NCC1CCc2cc(OC)ccc2N1Cc1ccccc1 (racemic) | 186 | 4.6 | – | – | – | 1.5 | 75
2 | CCNC(=S)NCC1CCc2ccccc2N1 (racemic) | 305 | 1430 | 2660 | 35 | – | 90 | 72
3 | O=C(NCC1CCc2ccccc2N1Cc1ccccc1)C1CCC1 (racemic) | 633 | – | – | – | – | 6.2 | < 15
4 | CCC(=O)NCc1ccc2c(OC)cccc2n1 | > 10000 | – | – | – | – | 4450 | –
5 | CCNC(=S)NCC1CCc2c(cccc2OC)N1 (racemic) | > 1000 | – | – | – | – | > 1000 | –
6 | CCC(=O)NCC1CCc2c(cccc2OC)N1 (racemic) | 57 | 165 | 906 | 70 | – | 21 | 98
7 | CCC(=O)NCC1CCc2ccccc2N1c1ccccc1 (racemic) | 1.6 | 0.5 | 6.2 | 69 | – | 0.06 | 90
8 | CCC(=O)NCC1CCc2ccccc2N1 (racemic) | 13 | 27 | 242 | 37 | – | 2.2 | –
9 | CCC(=O)NCC1CCc2ccc(OC)cc2N1Cc1ccccc1 (racemic) | 214 | 25 | – | – | – | 26 | 42
10 | CCNC(=O)NCC1CCc2c(cccc2OC)N1 (racemic) | 480 | – | – | – | – | 114 | –
11 | CCC(=O)NCC1CCc2c(OC)cccc2N1Cc1ccccc1 (racemic) | 17 | 0.9 | 177 | 79 | > 10000 | 0.001 | 111
12 | CCC(=O)NCC1CCc2ccccc2N1Cc1ccccc1 (racemic) | 37 | 0.4 | 36 | 42 | > 400 | 0.09 | 73
13 | CCC(=O)NCC1CCc2c(OC)cccc2N1C (racemic) | 0.03 | 0.5 | 1.7 | 112 | – | 0.5 | 122
14 | CCC(=O)NCCC1CCc2ccccc2N1Cc1ccccc1 (racemic) | 326 | 4.7 | – | – | – | 1.6 | 59
15 | O=C(NCC1CCc2ccccc2N1Cc1ccccc1)C1CC1 (racemic) | 291 | 0.3 | – | – | – | 0.2 | 38
16 | CCNC(=O)NCC1CCc2ccccc2N1 (racemic) | 115 | 356 | 2420 | 30 | – | 17 | 80
17 | CCNC(=O)NCC1CCc2c(OC)cccc2N1Cc1ccccc1 (racemic) | 132 | 13 | 393 | 44 | – | 2.9 | 107
18 | CCNC(=O)NCC1CCc2c(OC)cccc2N1C (racemic) | 5 | 10 | 160 | 92 | – | 1.4 | 105

The next lines start with results.

Row | Ki [1] [nM] | EC50 [3] [nM] | EC50 [4] [nM] | Emax [4] [%] | Ratio Ki (Homo sapiens) | Compound | Ki [2] [nM] | Emax (CHO) [%]
19 | > 10000 | – | – | – | – | CCC(=O)NCC1CCc2ccccc2N1CC(=O)NC (racemic) | 385 | –
20 | 5.8 | 0.2 | 2 | 39 | – | CCCN1c2ccccc2CCC1CNC(C)=O (racemic) | 0.1 | 58
21 | 0.7 | 0.6 | 0.9 | 69 | – | CCC(=O)NCC1CCc2ccccc2N1C (racemic) | 0.2 | 122
22 | 171 | – | – | – | – | CC(=O)NCC1CCc2ccccc2N1CCc1ccccc1 (racemic) | 3 | < 15
23 | 5.3 | 6.2 | 110 | 69 | – | CCNC(=O)NCC1CCc2ccccc2N1C (racemic) | 3.4 | 97
24 | 45 | 0.4 | 31 | 35 | – | CC(=O)NCC1CCc2ccccc2N1Cc1ccccc1 (racemic) | 0.04 | 60
25 | 122 | 19 | – | – | – | CC(=O)NC[C@@H]1CCc2ccccc2N1Cc1ccccc1 | 6.2 | 60
26 | 45 | 1.9 | 192 | 52 | – | CC(=O)NC[C@H]1CCc2ccccc2N1Cc1ccccc1 | 0.1 | 80
27 | 22 | 66 | 809 | 76 | – | CCNC(=S)NCC1CCc2ccccc2N1C (racemic) | 15 | 73
